Results as given in ChEMBL document CHEMBL1121539, “Antitumor structure-activity relations. Nitrosoureas vs. L-1210 leukemia” (J Med Chem, 1980).

Legend:
[1] = Partition coefficient (logP); type: physicochemical; conditions: octanol/water
Method in brief: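 Shake partitioning between octanol and distilled water gave log P. For carboxylate substituents, log P was taken in 0.1 N NaOH, with Na+ as counterion.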

Mus musculus [2] = species on record: Mus musculus; assay: Tested for 3 log kill of leukemia cells (i.e., a reduction of 1000-fold in tumor cells); type: functional
Method in brief: (§1)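 L-1210 leukemia cells (10^4) were inoculated intracerebrally into BDF2 mice, and drug was given intraperitoneally. The end point was the dose giving 3 log kill, expressed as log 1/C. The value comes from one or more individual experiments.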

Mus musculus [3] = assay: Tested for toxicity against L-1210 leukemia cells in mice after ip administration, activity is expressed as LD10; type: organism-based; conditions: in vivo
L1210 [4] = assay: Tested for 3 log kill of leukemia cells; type: functional, Mus musculus; method in brief: as §1
L1210 [5] = assay: Toxicity against L-1210 leukemia cells in mice after intraperitoneal administration, activity is expressed as LD10; set-up: LD10: unit not given here; conditions: mouse, in vivo, ip

SMILES | logP [1] | log(1/C) (Mus musculus [2]) | log(1/LD10) (Mus musculus [3]) | logP ([1]; read-out: logP) | log(1/C) (L1210 [4]) | log(1/LD10) (L1210 [5]) | LD10 (L1210 [5])
O=NN(CCF)C(=O)N[C@H]1CC[C@@H](C(=O)O)CC1 | 1.1 | 1.06 | – | – | – | – | –
O=NN(CCCl)C(=O)N[C@H]1CC[C@H](O)CC1 | 1.1 | – | 0.774 | – | – | – | –
CC(=O)O[C@H]1CCCC[C@H]1NC(=O)N(CCCl)N=O | – | – | – | 1.96 | 1.24 | 0.776 | –
CC(C)C1CCC(NC(=O)N(CCF)N=O)CC1 (stereo unspecified) | – | – | – | 3.67 | 1.05 | 0.388 | –
O=NN(CCCl)C(=O)NC1CCS(=O)(=O)C1 (stereo unspecified) | – | – | – | 0.57 | 1.82 | 1.13 | –
CCOC(=O)C1(NC(=O)N(CCCl)N=O)CCCC1 | – | – | – | 2.88 | 0.562 | 0.072 | –
O=NN(CCCl)C(=O)N[C@@H]1CCCC[C@@H]1Cl | – | – | – | 2.73 | 0.951 | 0.446 | –
O=NN(CCCl)C(=O)N[C@H]1CC[C@@H](CC(=O)O)CC1 | – | – | – | 2.22 | 1.35 | 0.701 | –
O=NN(CCCl)C(=O)N[C@@H]1CCC[C@@H](O)C1 | – | – | – | 1 | 1.44 | 0.795 | –
O=COCC1CCC(NC(=O)N(CCCl)N=O)CC1 (stereo unspecified) | – | – | – | 1.85 | 1.62 | 1.12 | –
O=NN(CCCl)C(=O)NC1C2CC3CC(C2)CC1C3 (stereo unspecified) | – | – | – | 3.62 | 0.854 | 0.512 | –
CC1(C)CCC(NC(=O)N(CCF)N=O)CC1 | – | – | – | 3.13 | 1.09 | 0.674 | –
O=NN(CCCl)C(=O)N[C@H]1C(O)O[C@H](CO)[C@@H](O)[C@@H]1O (stereo in doubt; 103) [CHLOROZOTOCIN] | -0.66 | – | – | – | 1.46 | 0.928 | –
O=NN(CCF)C(=O)NC1CSCSC1 | – | – | – | 1.54 | 1.78 | 0.802 | –
O=NN(CCCl)C(=O)NC1CCCCCCCCCCC1 | – | – | – | 5.8 | 0.599 | -0.573 | –
O=NN(CCCl)C(=O)N[C@H]1C(O)O[C@H](CO)[C@@H](O)[C@@H]1O (stereo in doubt; 75) [CHLOROZOTOCIN] | -1.02 | – | – | – | 1.76 | 1.03 | –
O=NN(CCF)C(=O)NC1CCS(=O)(=O)CC1 | – | – | – | -0.39 | 1.92 | 0.922 | –
O=NN(CCCl)C(=O)NCCF | – | – | – | 0.95 | 0.673 | 0.49 | –
CC(=O)OCC1CCC(NC(=O)N(CCF)N=O)CC1 (stereo unspecified) | – | – | – | 1.77 | 0.984 | 0.705 | –
O=NN(CCCl)C(=O)NC1CCC(Br)CC1 (stereo unspecified) | – | – | – | 2.67 | 1.24 | 0.571 | –
CCOC(=O)C1(NC(=O)N(CCCl)N=O)CCCCC1 | – | – | – | 3.45 | 0.582 | -0.214 | –
O=NN(CCCl)C(=O)NC1CCC(CCl)CC1 (stereo unspecified) | – | – | – | 3.01 | 1.27 | 0.658 | –
CC(=O)OCC1CCC(NC(=O)N(CCCl)N=O)CC1 (stereo unspecified) | – | – | – | 2.35 | 1.66 | 1.02 | –
CCOC(=O)C1CCCC(NC(=O)N(CCCl)N=O)C1 (stereo unspecified) | – | – | – | 2.2 | 1.41 | 0.786 | –

SMILES | logP [1] | log(1/C) (Mus musculus [2]) | log(1/LD10) (Mus musculus [3]) | logP ([1]; read-out: logP) | log(1/C) (L1210 [4]) | log(1/LD10) (L1210 [5]) | LD10 (L1210 [5])
O=NN(CCCl)C(=O)NC1CCS(=O)(=O)CC1 | – | – | – | 0.19 | 1.93 | 1.22 | –
O=NN(CCCl)C(=O)NC1C=CCCC1 (stereo unspecified) | – | – | – | 2.45 | 1.16 | 0.848 | –
O=NN(CCF)C(=O)NC1CCC(NC(=O)N(CCCl)N=O)CC1 (stereo unspecified) | – | – | – | 2.41 | 1.37 | 0.595 | –
O=NN(CCCl)C(=O)NC1CSCSC1 | – | – | – | 2.08 | 1.81 | 1.07 | –
O=NN(CCF)C(=O)NC1CCSc2ccccc21 (stereo unspecified) | – | – | – | 2.33 | 1.31 | 0.896 | –
CCC1CCC(NC(=O)N(CCF)N=O)CC1 (stereo unspecified) | – | – | – | 3.26 | 0.736 | 0.515 | –
O=NN(CCCl)C(=O)NC1CCC(CC2CCC(NC(=O)N(CCCl)N=O)CC2)CC1 (stereo unspecified) | – | – | – | 6.07 | 1.36 | 0.283 | –
CC(C)(Cc1ccccc1)NC(=O)N(CCCl)N=O | – | – | – | 3.42 | 0.737 | -0.422 | –
C[C@H]1S(=O)(=O)C[C@H](NC(=O)N(CCCl)N=O)CS1(=O)=O | – | – | – | -0.53 | 1.89 | 0.801 | –
CC12CC3(C)CC(C)(C1)CC(NC(=O)N(CCCl)N=O)(C2)C3 | – | – | – | 5.75 | 0.783 | -0.384 | –
CN(C(=O)N(CC/C=N/C(=O)N(CCCl)N=O)N=O)C1CCCCC1 | – | – | – | 3.19 | 0.353 | -0.207 | –
CCC1CCC(NC(=O)N(CCCl)N=O)CC1 (stereo unspecified) | – | – | – | 3.84 | 1.27 | 0.445 | –
O=NN(CCCl)C(=O)NC(CCC(=O)O)C(=O)O (stereo unspecified) | – | – | – | 0.6 | 0.87 | 0.037 | –
CC(=O)OC1CCC(NC(=O)N(CCCl)N=O)CC1 (stereo unspecified) | – | – | – | 1.66 | 1.55 | 0.813 | –
O=NN(CCCl)C(=O)N[C@H]1CC[C@H](C(=O)O)CC1 | – | – | – | 1.53 | 1.47 | 1.01 | –
O=NN(CCCl)C(=O)NC1CCCCC1NC(=O)N(CCCl)N=O (stereo unspecified) | – | – | – | 3.57 | 1.5 | 0.423 | –
O=NN(CCCl)C(=O)N[C@H]1CC[C@@H](C(=O)O)CC1 | – | – | – | 1.68 | 1.63 | 1.03 | –
O=NN(CCCl)C(=O)NC1CS(=O)(=O)CS(=O)(=O)C1 | – | – | – | -0.9 | 1.9 | 0.842 | –
COCC1OC(O)C(NC(=O)N(CCCl)N=O)C(OC)C1OC (stereo unspecified) | – | – | – | 0.8 | 1.48 | 0.682 | –
O=NN(CCF)C(=O)NC1CC2CCC1C2 (stereo unspecified) | – | – | – | 2.4 | 1.25 | 0.547 | –
Cc1cccc(C)c1NC(=O)N(CCCl)N=O | – | – | – | 2.57 | 1.29 | 0.864 | –
O=NN(CCCl)C(=O)NC(C(=O)O)C1CCCCC1 (stereo unspecified) | – | – | – | 2.89 | 1.23 | 0.602 | –
O=NN(CCCl)C(=O)N[C@@H]1CCCC[C@@H]1O | – | – | – | 1.75 | 1.32 | 0.698 | –
CC1(NC(=O)N(CCCl)N=O)CCCC1 | – | – | – | 2.7 | 0.576 | -0.03 | –

SMILES | logP [1] | log(1/C) (Mus musculus [2]) | log(1/LD10) (Mus musculus [3]) | logP ([1]; read-out: logP) | log(1/C) (L1210 [4]) | log(1/LD10) (L1210 [5]) | LD10 (L1210 [5])
CC(C)(NC(=O)N(CCCl)N=O)C(=O)O | – | – | – | 0.91 | 0.591 | -0.049 | –
O=NN(CCCl)C(=O)NC1CC2CCC1C2 (stereo unspecified) | – | – | – | 2.98 | 1.21 | 0.591 | –
CC(=O)O[C@H]1CCCC[C@@H]1NC(=O)N(CCCl)N=O | – | – | – | 2.56 | 1.65 | 0.91 | –
CO[C@H]1CC[C@@H](NC(=O)N(CCCl)N=O)CC1 | – | – | – | 2.09 | 1.38 | 0.819 | –
O=NN(CCF)C(=O)NC1CCSCC1 | – | – | – | 1.43 | 1.69 | 0.827 | –
O=NN(CCCl)C(=O)NC1(C(=O)O)CCCC1 | – | – | – | 1.82 | 0.605 | 0.308 | –
O=NN(CCCl)C(=O)N[C@@H]1CCCC[C@H]1O | – | – | – | 1.34 | 1.82 | 1.1 | –
CC1CCC(NC(=O)N(CCF)N=O)CC1 (stereo unspecified) | – | – | – | 2.72 | 1.16 | 0.72 | –
C[C@H]1S(=O)(=O)C[C@@H](NC(=O)N(CCCl)N=O)CS1(=O)=O | – | – | – | -0.53 | 1.89 | 1.04 | –
CC(=O)OC1CCC(NC(=O)N(CCF)N=O)CC1 (stereo unspecified) | – | – | – | 1.33 | 1.4 | 0.884 | –
CC1CC(NC(=O)N(CCCl)N=O)CC(C)(C)C1 (stereo unspecified) | – | – | – | 4.06 | 0.294 | -0.434 | –
O=NN(CCCl)C(=O)NC1CCCC(NC(=O)N(CCCl)N=O)C1 (stereo unspecified) | – | – | – | 2.74 | 1.41 | 0.146 | –
COC(=O)[C@H]1CC[C@@H](NC(=O)N(CCCl)N=O)CC1 | – | – | – | 1.89 | 1.51 | 0.733 | –
O=NN(CCCl)C(=O)NC1CCCC1 | – | – | – | 2.19 | 0.74 | 0.215 | –
CC(=O)O[C@@H]1[C@@H](OC(C)=O)[C@H](OC(C)=O)CO[C@H]1NC(=O)N(CCCl)N=O | – | – | – | 0.82 | 1.91 | 1.25 | –
CN(C)C(=O)c1ccc(NC(=O)N(CCCl)N=O)cc1 | – | – | – | 1.07 | 1.87 | – | 1.27
O=NN(CCF)C(=O)NC1C2CC3CC(C2)CC1C3 (stereo unspecified) | – | – | – | 3.04 | 0.797 | 0.592 | –
O=NN(CCF)C(=O)NC1CS(=O)(=O)CS(=O)(=O)C1 | – | – | – | -1.48 | 1.69 | 0.626 | –
CC1SCC(NC(=O)N(CCCl)N=O)CS1 (stereo unspecified) | – | – | – | 2.49 | 1.61 | 1 | –
CCOC(=O)C1CCC(NC(=O)N(CCCl)N=O)CC1 (stereo unspecified) | – | – | – | 2.2 | 1.51 | 0.967 | –
CC(C)(C)C1CCCC(NC(=O)N(CCCl)N=O)C1 (stereo unspecified) | – | – | – | 4.6 | 0.763 | 0.239 | –
O=NN(CCCl)C(=O)NC1CCCC(C(=O)O)C1 (stereo unspecified) | – | – | – | 1.86 | 1.47 | 0.912 | –
O=NN(CCCl)C(=O)NC1CCSCC1 | – | – | – | 2.07 | 2.1 | 1.25 | –
